Results as given in publication PMC7452071 (Acta Pharmaceutica Sinica. B, 2019).

How the values were obtained:
[1] = target: human recombinant HDAC1 enzyme (Homo sapiens, UniProt Q13547); experiment: HDACs activity assay, HDAC1; format: biochemical; conditions: read-out: IC50 HDAC1; Table 3, Table S1 and text
HCT116 (colon cancer) = experiment: In vitro cell viability assay; format: cell-based; conditions: Homo sapiens, HCT-116, 48 h, read-out: IC50 HCT116
MCF-7 (breast cancer) = experiment: In vitro cell viability assay; format: cell-based; conditions: Homo sapiens, MCF7, 48 h, read-out: IC50 MCF-7
A549 (lung cancer) = experiment: In vitro cell viability assay; format: cell-based; conditions: Homo sapiens, A549, 48 h, read-out: IC50 A549
TOP2α = TOP2α (Homo sapiens, UniProt P11388); experiment: TOP2-mediated pBR322 DNA relaxation assay; format: biochemical
TOP2α, sequence (P11388 whole entry): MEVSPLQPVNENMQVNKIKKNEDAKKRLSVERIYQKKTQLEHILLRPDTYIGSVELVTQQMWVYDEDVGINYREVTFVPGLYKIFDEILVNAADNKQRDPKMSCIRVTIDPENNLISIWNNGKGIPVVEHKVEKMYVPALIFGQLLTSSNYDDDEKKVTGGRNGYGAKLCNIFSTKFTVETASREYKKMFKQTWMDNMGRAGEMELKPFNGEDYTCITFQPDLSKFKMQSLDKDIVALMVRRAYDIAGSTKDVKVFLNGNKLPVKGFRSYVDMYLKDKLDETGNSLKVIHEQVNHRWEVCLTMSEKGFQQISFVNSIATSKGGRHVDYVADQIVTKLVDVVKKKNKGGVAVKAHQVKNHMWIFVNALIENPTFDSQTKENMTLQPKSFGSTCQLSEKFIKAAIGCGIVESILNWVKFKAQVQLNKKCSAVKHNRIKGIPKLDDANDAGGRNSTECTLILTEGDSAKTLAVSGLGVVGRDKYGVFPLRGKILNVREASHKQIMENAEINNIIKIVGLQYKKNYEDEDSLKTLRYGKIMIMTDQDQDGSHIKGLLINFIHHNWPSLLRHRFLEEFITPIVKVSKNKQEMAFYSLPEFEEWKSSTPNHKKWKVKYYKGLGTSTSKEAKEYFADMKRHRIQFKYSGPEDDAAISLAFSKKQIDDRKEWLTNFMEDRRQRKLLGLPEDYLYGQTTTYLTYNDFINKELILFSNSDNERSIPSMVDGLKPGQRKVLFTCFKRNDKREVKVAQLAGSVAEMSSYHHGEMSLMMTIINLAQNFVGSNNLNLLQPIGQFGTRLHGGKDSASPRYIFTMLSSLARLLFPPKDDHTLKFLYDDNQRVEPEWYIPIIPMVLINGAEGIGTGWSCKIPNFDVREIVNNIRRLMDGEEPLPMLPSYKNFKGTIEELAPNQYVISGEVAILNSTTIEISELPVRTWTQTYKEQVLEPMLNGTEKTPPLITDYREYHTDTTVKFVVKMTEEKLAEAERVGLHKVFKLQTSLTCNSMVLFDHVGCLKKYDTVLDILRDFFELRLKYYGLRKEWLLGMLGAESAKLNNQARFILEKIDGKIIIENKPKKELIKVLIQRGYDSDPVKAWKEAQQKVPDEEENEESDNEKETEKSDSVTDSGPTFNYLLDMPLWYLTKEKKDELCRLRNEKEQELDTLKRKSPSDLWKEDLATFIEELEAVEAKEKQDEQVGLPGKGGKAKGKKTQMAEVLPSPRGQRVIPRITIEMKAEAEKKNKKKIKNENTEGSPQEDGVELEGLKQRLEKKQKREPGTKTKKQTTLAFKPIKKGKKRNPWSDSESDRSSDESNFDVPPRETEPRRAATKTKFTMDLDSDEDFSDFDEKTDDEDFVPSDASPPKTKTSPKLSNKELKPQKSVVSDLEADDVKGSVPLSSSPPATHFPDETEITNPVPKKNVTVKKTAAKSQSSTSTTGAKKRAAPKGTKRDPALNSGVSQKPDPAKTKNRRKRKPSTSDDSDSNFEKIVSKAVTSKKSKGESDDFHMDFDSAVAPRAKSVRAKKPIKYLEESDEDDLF

HUVEC = experiment: Cytotoxicity against human normal cell line HUVEC; format: cell-based; conditions: read-out: IC50 HUVEC
[2] = tested on: hematological cell lines (HL60, K562 and HEL); experiment: Antiproliferative activity, hematological cell lines together; format: cell-based; conditions: read-out: IC50 range toward hematological cell lines
[3] = In vitro metabolic stability in mice liver microsomes; format: in vitro ADME
HDAC2 = HDAC2 (Homo sapiens, UniProt Q92769); experiment: HDACs activity assay, HDAC2; format: biochemical
HDAC2, sequence (Q92769 whole entry, canonical isoform): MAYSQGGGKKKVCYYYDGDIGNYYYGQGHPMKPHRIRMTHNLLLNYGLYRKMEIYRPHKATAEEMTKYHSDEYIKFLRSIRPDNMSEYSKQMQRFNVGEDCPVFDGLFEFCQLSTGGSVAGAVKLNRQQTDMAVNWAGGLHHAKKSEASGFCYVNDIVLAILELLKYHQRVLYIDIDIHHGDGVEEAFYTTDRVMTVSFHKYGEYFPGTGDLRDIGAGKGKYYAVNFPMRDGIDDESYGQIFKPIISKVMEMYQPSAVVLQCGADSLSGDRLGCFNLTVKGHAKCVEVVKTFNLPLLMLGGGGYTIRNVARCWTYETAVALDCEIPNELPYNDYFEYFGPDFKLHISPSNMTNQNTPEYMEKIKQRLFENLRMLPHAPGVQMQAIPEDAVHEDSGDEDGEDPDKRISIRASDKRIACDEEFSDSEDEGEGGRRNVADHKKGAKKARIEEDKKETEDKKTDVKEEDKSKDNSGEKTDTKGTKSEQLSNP
How it was run: (§1)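 Enzyme reactions run 30 min at 37 °C in 25 mmol/L Tris pH 8.0, 137 mmol/L NaCl, 2.7 mmol/L KCl, 1 mmol/L MgCl2, 0.1 mg/mL BSA with the HDAC isoform and its substrate. Test compound diluted in 10% DMSO, final DMSO 1%. Fluorescent product read at excitation 350–360, emission 450–460. IC50 from normalized nonlinear dose-response fit. At least three independent runs; mean ± SD (n = 3).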

HDAC3 = HDAC3 (Homo sapiens, UniProt O15379); experiment: HDACs activity assay, HDAC3; format: biochemical
HDAC3, sequence (O15379 whole entry): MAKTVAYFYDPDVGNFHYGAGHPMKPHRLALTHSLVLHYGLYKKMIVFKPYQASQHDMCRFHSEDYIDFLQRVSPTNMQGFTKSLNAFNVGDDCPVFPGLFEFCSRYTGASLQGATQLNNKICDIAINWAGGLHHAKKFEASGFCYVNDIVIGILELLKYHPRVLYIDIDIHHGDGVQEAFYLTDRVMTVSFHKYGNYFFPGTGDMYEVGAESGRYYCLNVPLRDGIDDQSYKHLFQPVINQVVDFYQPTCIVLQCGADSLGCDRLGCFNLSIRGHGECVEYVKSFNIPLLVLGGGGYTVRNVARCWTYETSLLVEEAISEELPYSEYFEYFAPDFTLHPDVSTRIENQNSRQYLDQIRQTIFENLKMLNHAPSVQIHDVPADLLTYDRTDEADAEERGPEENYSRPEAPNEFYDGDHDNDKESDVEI
HDAC3, sequence (Q9Y618 395-489 partner limits assumed): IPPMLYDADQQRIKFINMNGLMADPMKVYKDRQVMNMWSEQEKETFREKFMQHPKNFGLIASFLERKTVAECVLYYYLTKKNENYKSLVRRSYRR
How it was run: as §1

HDAC4 = HDAC4 (Homo sapiens, UniProt P56524); experiment: HDACs activity assay, HDAC4; format: biochemical
How it was run: as §1

HDAC6 = HDAC6 (Homo sapiens, UniProt Q9UBN7); experiment: HDACs activity assay, HDAC6; format: biochemical
How it was run: as §1

HDAC8 = HDAC8 (Homo sapiens, UniProt Q9BY41); experiment: HDACs activity assay, HDAC8; format: biochemical
HDAC8, sequence (Q9BY41 whole entry): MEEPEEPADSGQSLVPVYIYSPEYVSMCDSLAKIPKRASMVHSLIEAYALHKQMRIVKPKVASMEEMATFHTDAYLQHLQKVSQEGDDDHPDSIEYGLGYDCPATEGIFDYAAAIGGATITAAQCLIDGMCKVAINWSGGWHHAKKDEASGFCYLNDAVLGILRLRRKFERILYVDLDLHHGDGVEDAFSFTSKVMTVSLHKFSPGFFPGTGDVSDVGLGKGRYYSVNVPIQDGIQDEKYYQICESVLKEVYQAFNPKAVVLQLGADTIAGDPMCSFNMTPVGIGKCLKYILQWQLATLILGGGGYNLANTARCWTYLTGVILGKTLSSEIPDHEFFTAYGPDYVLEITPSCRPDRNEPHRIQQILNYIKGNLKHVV
How it was run: as §1

HDAC10 = HDAC10 (Homo sapiens, UniProt Q969S8); experiment: HDACs activity assay, HDAC10; format: biochemical
HDAC10, sequence (Q969S8 whole entry): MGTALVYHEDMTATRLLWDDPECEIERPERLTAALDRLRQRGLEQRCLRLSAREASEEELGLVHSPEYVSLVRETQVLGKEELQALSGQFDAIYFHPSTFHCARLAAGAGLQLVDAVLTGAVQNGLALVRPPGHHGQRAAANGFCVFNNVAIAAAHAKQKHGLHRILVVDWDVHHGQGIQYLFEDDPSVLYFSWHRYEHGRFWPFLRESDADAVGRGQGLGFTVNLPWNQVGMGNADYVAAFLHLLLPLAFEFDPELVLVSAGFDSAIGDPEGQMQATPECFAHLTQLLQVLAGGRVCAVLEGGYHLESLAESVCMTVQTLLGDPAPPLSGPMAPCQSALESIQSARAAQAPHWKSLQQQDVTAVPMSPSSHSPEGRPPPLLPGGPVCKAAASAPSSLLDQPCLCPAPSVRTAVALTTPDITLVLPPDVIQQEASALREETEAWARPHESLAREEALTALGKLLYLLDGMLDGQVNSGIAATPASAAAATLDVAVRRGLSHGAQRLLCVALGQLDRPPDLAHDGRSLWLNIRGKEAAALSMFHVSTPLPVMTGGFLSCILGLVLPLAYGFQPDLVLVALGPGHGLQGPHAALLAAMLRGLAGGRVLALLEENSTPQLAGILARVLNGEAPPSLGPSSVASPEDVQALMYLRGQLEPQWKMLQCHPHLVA
How it was run: as §1

HDAC11 = HDAC11 (Homo sapiens, UniProt Q96DB2); experiment: HDACs activity assay, HDAC11; format: biochemical
HDAC11, sequence (Q96DB2 whole entry): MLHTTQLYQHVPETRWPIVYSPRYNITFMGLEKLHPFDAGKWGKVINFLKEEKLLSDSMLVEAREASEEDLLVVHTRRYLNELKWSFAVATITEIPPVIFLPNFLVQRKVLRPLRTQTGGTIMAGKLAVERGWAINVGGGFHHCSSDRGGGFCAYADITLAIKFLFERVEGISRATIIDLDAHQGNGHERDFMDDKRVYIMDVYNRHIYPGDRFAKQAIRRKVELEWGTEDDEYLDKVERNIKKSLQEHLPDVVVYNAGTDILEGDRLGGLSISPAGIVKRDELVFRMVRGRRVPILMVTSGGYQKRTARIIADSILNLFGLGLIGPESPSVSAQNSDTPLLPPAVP
How it was run: as §1

[4] = tested on: Acetyl-H3 and Acetyl-H4 in HCT116 cells; experiment: Western blot for acetylated histones H3 and H4; format: cell-based, human; conditions: 0.5 and 5 μmol/L, 24 h
How it was run: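 HCT116 cells (35 × 10^4/well) were exposed 24 h to test compound or DMSO vehicle, washed with cold PBS and lysed 30 min on ice in RIPA with protease/phosphatase inhibitors. BCA-quantified protein (30 μg) was run on SDS-PAGE and transferred to PVDF. Membranes were blocked 2 h in 5% BSA, probed overnight at 4 °C with anti-histone H3 and H4 antibodies, then secondary 1.5 h. Infrared imaging.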

γH2AX in HCT116 cells = experiment: Western blot for γH2AX; format: cell-based, human; conditions: 0.5 and 5 μmol/L, 24 h
How it was run: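 HCT116 seeded at 35 × 10^4 cells/well, treated 24 h with test compound or vehicle. Cells washed in cold PBS, lysed 30 min on ice in RIPA with protease and phosphatase inhibitors, protein quantified by BCA. 30 μg resolved by SDS-PAGE, transferred to PVDF, blocked 2 h in 5% BSA, primary antibody overnight at 4 °C, secondary 1.5 h, infrared imaging.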

HCT116 cells [5] = experiment: Flow cytometry assay of cell apoptosis; format: cell-based, human; conditions: 48 h
HCT116 cells [6] = experiment: Flow cytometry analysis of cell cycle; format: cell-based, human; conditions: 48 h
[7] = Pharmacokinetic study in SD rats; format: in vivo; conditions: male, Sprague-Dawley, rat, plasma, 20 mg/kg
HCT116 xenograft = experiment: In vivo tumor growth inhibition assay against HCT116 xenograft; conditions: bid
[8] = female, ICR, mouse, liver microsomes, pH 7.4

human recombinant HDAC1 enzyme, sequence (Q13547 whole entry): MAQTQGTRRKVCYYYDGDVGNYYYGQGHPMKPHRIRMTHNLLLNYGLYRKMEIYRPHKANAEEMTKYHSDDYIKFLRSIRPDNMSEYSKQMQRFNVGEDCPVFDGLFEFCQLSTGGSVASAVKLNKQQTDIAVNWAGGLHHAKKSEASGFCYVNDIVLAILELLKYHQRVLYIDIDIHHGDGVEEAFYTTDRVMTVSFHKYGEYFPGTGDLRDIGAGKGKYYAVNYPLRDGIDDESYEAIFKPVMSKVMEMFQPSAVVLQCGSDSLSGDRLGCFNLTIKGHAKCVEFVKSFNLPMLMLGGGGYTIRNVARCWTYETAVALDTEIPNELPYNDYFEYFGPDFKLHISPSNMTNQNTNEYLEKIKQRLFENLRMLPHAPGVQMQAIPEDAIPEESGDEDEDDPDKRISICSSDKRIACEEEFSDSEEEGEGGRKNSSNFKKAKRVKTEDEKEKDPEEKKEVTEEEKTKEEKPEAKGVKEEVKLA

Structure (SMILES): CN1c2ccccc2C(=O)N2[C@H](C(=O)Nc3ccc(C(=O)Nc4ccccc4N)cc3)Cc3c([nH]c4ccccc34)[C@@H]12 [Compound 30a, (7S,13bS)-N-(4-((2-Aminophenyl)carbamoyl)phenyl)-14-methyl-5-oxo-5,7,8,13,13b,14-hexahydroindolo[2′,3′:3,4]pyrido[2,1-b]quinazoline-7-carboxamide]
- IC50 [1]: 0.16 ± 0.015 µM
- IC50 (HCT116 (colon cancer)): 1.6 ± 0.15 µM
- IC50 (MCF-7 (breast cancer)): 18 ± 2 µM
- IC50 (A549 (lung cancer)): 7.8 ± 0.65 µM
- TOP2 inhibitory activity (relaxation assay) (TOP2α; 50 μmol/L): remarkable TOP2 inhibitory activities
- TOP2 inhibitory activity (relaxation assay) (TOP2α; 100 μmol/L): remarkable TOP2 inhibitory activities
- IC50 (HUVEC): 48 µM
- IC50 [2]: 0.56 to 1.9 µM
- half-life at 1 μmol/L [3, 8]: 0.583 h
- microsomal CLint at 1 μmol/L [3, 8]: 39.1 µL/min/mg
- Microsomal t1/2 relative to compound 25a ([3]; mice liver microsomes): ~3 fold
- IC50 (HDAC2): 10 ± 1.4 µM
- IC50 (HDAC3): 27 ± 4.8 µM
- IC50 (HDAC4): > 100 µM
- IC50 (HDAC6): > 100 µM
- IC50 (HDAC8): > 100 µM
- IC50 (HDAC10): 5.5 ± 1.5 µM
- IC50 (HDAC11): > 100 µM
- Acetylation of histone 3 and 4 (Acetyl-H3 and Acetyl-H4) [4]: hyperacetylation effect of histone 3 and 4 (Acetyl-H3 and Acetyl-H4) in a dose-dependent manner
- Expression of γH2AX (γH2AX in HCT116 cells): increased the expression of γH2AX
- Percentage of apoptotic cells (HCT116 cells [5]; HCT116, 0.5 μmol/L): 27.6%
- Percentage of apoptotic cells (HCT116 cells [5]; HCT116, 1 μmol/L): 37.1%
- Percentage of apoptotic cells (HCT116 cells [5]; HCT116, 5 μmol/L): 88.8%
- Ratio of cells at the G2/M phase (HCT116 cells [6]; HCT116, 0.5 μmol/L): 32.9%
- Ratio of cells at the G2/M phase (HCT116 cells [6]; HCT116, 1 μmol/L): 36.4%
- Ratio of cells at the G2/M phase (HCT116 cells [6]; HCT116, 2 μmol/L): 38.8%
- AUC(0-t) ([7]; ip): 86900 ng·h/mL
- half-life ([7]; ip): > 24 h
- AUC(0-t) ([7]; po): 485 ng·h/mL
- half-life ([7]; po): 4.03 h
- Tumor growth inhibition (TGI) (HCT116 xenograft; 20 mg/kg, i.p., 14 consecutive days): 63.6%
- Tumor growth inhibition (TGI) (HCT116 xenograft; 100 mg/kg, p.o., 21 days): 65.42%
- Tumor growth inhibition (TGI) (HCT116 xenograft; 150 mg/kg, p.o., 21 days (dose of the combination not given)): 75.2%
- Body weight during the test (HCT116 xenograft; p.o., 100 or 150 mg/kg, 21 days): no significant difference
